One substance from ChEMBL document CHEMBL1124396, “New brain perfusion imaging agents based on 99mTc-bis(aminoethanethiol) complexes: stereoisomers and biodistribution” (J Med Chem, 1989) can be followed below.

Several values for one entry are separate records, joined by “and”; a condition that tells them apart may be missing. Identical values can stand only once.

Data set [1] concerns Rattus norvegicus. In words: Biodistribution in the thyroid of rat, 15 min after administration. Particulars: in vivo, 0.25 h. It counts as ADME, organism-based, Thyroid gland. The gist of the method:
(§1)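 Male Sprague-Dawley rats (200-300 g) under ether anesthesia were given the 99mTc complex (0.5-20 μCi in 0.2 mL saline) iv via the femoral vein. Organs were taken at 2 or 15 min. Uptake is reported as % dose/organ, found by comparing tissue radioactivity with dilutions of the injected dose.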

Data set [2] concerns Rattus norvegicus. As to the kind of experiment: Biodistribution in the thyroid of rat, 2 min after administration. Particulars: in vivo. The data set is classed as ADME, organism-based, Thyroid gland. The gist of the method:
as §1

Data set [3] concerns Rattus norvegicus. As to the kind of experiment: Biodistribution in the blood of rat, 15 min after administration. It counts as ADME, organism-based. Particulars: in vivo, 0.25 h. The gist of the method:
as §1

Data set [4] concerns Rattus norvegicus. As to the kind of experiment: Biodistribution in the blood of rat, 2 min after administration. It counts as ADME, organism-based. Particulars: in vivo. The method, boiled down: as §1
Data set [5] relates to Rattus norvegicus. As to the kind of experiment: Biodistribution in the brain blood of rat, 15 min after administration. It counts as ADME, organism-based. Particulars: in vivo, 0.25 h. The method, boiled down:
(§2)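 Rats (male Sprague-Dawley, 200-300 g) received the 99mTc complex iv (femoral vein, ether anesthesia; 0.5-20 μCi in 0.2 mL saline) and were sampled at 2 or 15 min. % dose/organ was converted to % dose/gram using mean organ weights (brain 1.65 g, blood 18 g). Brain:blood ratio was taken from these % dose/gram values.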

Data set [6] concerns Rattus norvegicus. As to the kind of experiment: Biodistribution in the brain blood of rat, 2 min after administration. The data set is classed as ADME, organism-based. Particulars: in vivo. The gist of the method:
as §2

Data set [7] deals with Rattus norvegicus. In words: Biodistribution in the brain of rat, 15 min after administration. The data set is classed as ADME, organism-based. Particulars: in vivo, 0.25 h. The method, boiled down: as §1
For data set [8], the system named is Rattus norvegicus. As to the kind of experiment: Biodistribution in the heart of rat, 15 min after administration. Particulars: in vivo, 0.25 h. It counts as ADME, organism-based. The method, boiled down: as §1
The subject of data set [9] is Rattus norvegicus. In words: Biodistribution in the heart of rat, 2 min after administration. The data set is classed as ADME, organism-based. Particulars: in vivo. The gist of the method: as §1
The subject of data set [10] is Rattus norvegicus. As to the kind of experiment: Biodistribution in the kidneys of rat, 15 min after administration. The data set is classed as ADME, organism-based, Kidney. Particulars: in vivo, 0.25 h. The method, boiled down: as §1
Data set [11] deals with Rattus norvegicus. In words: Biodistribution in the kidneys of rat, 2 min after administration. Particulars: in vivo. It counts as ADME, organism-based, Kidney. The method, boiled down: as §1
Data set [12] has as its system Rattus norvegicus. In words: Biodistribution in the liver of rat, 15 min after administration. It counts as ADME, organism-based. Particulars: in vivo, 0.25 h. The gist of the method:
as §1

For data set [13], the system named is Rattus norvegicus. As to the kind of experiment: Biodistribution in the lungs of rat, 15 min after administration. Particulars: in vivo, 0.25 h. The data set is classed as ADME, organism-based, Lung. The gist of the method: as §1
Data set [14] relates to Rattus norvegicus. In words: Biodistribution in the lungs of rat, 2 min after administration. It counts as ADME, organism-based, Lung. Particulars: in vivo. The method, boiled down:
as §1

For data set [15], the system named is Rattus norvegicus. In words: Biodistribution in the muscle of rat, 15 min after administration. It counts as ADME, organism-based, Muscle tissue. Particulars: in vivo, 0.25 h. The gist of the method:
as §1

In data set [16] the test system is Rattus norvegicus. In words: Biodistribution in the muscle of rat, 2 min after administration. It counts as ADME, organism-based, Muscle tissue. Particulars: in vivo. The gist of the method: as §1
The test system of data set [17] is Rattus norvegicus. As to the kind of experiment: Biodistribution in the skin of rat, 15 min after administration. It counts as ADME, organism-based, Zone of skin. Particulars: in vivo, 0.25 h. The method, boiled down: as §1
The test system of data set [18] is Rattus norvegicus. As to the kind of experiment: Biodistribution in the spleen of rat, 15 min after administration. The data set is classed as ADME, organism-based. Particulars: in vivo, 0.25 h. The gist of the method: as §1
The subject of data set [19] is Rattus norvegicus. In words: Biodistribution in the stomach of rat, 15 min after administration. The data set is classed as ADME, organism-based. Particulars: in vivo, 0.25 h. The method, boiled down:
as §1

Data set [20] relates to Rattus norvegicus. As to the kind of experiment: Biodistribution in the stomach of rat, 2 min after administration. The data set is classed as ADME, organism-based. Particulars: in vivo. The gist of the method: as §1
In data set [21] the test system is Rattus norvegicus. In words: Biodistribution in the spleen of rat, 2 min after administration. It counts as ADME, organism-based. Particulars: in vivo. The gist of the method: as §1
In data set [22] the test system is Rattus norvegicus. As to the kind of experiment: Biodistribution in the skin of rat, 2 min after administration. It counts as ADME, organism-based, Zone of skin. Particulars: in vivo. The method, boiled down:
as §1

“(Syn-isomer) 99mTc-2,3-bis(2-thioacetamido)propanate”: the Biodistribution in the data set with Rattus norvegicus [1] is 0.07%; in the data set on Rattus norvegicus [2], 0.22%; with Rattus norvegicus [3], 2.04%; with Rattus norvegicus [4], 5.37% and 2.46%; in the data set with Rattus norvegicus [5], 5.82%; in the data set with Rattus norvegicus [6] it was 5.33%. The Biodistribution was found to be 1.08% with Rattus norvegicus [7]; 0.43% in the data set with Rattus norvegicus [8]; 2.46% with Rattus norvegicus [9]; 2.22% in the data set on Rattus norvegicus [10]; 7.8% with Rattus norvegicus [11]; 18.6% in the data set on Rattus norvegicus [12]. Further, the Biodistribution in the data set on Rattus norvegicus [13] is 3.38%; in the data set with Rattus norvegicus [14], 9.18% and 2.77%; in the data set with Rattus norvegicus [15] it was 18.1%; in the data set on Rattus norvegicus [16], 8.43%; with Rattus norvegicus [17], 15.7%; in the data set on Rattus norvegicus [18], 0.79%. The Biodistribution came out at 4.51% in the data set on Rattus norvegicus [19], 1.85% in the data set with Rattus norvegicus [20], 0.7% in the data set on Rattus norvegicus [21] and 9.18% in the data set on Rattus norvegicus [22].
